Screening data from PubChem.
Most compounds without a hit are left out; they make up all but 0.72% or so of the library.
TNAP inh noacc = blocks human TNAP activity with no phosphate acceptor present. P05186. purified TNAP, CDP-star luminescence, 30 min. inhibition, % at 20 µM. hit rate 0.26% among 200,000. AID 1012;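 active means tissue-nonspecific alkaline phosphatase inhibition above about 50% at 20 µM in the single-dose screen, limit read from the data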
Target sequence (P05186 whole entry, looked up): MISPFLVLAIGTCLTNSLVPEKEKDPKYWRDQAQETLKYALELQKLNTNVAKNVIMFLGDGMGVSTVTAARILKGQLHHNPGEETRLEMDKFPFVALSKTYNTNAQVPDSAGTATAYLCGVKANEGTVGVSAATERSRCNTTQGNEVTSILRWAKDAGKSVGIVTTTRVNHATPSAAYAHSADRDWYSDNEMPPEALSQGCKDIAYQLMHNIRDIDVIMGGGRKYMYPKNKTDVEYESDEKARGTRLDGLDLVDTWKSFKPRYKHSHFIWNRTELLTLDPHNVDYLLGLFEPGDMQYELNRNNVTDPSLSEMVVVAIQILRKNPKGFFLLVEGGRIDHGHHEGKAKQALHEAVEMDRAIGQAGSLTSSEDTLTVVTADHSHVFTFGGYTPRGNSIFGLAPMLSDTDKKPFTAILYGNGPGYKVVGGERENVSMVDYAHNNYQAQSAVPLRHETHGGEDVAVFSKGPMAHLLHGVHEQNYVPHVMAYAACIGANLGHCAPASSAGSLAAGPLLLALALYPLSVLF
TNAP act hi DEA = increases human TNAP activity under high phosphate acceptor concentration | activation factor at 20 µM | P05186 | purified TNAP, CDP-star luminescence, 1 M DEA, 30 min; active compounds read high; 0 = EDTA background, 1 = DMSO-only activity | 200,000 tested, under 10 active;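 active means activation factor at least 2 at 20 µM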
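Test system – human TNAP · Doses – 20 µM single point · Incubation – 30 min, room temperature · Signal – luminescent substrate turnover signal · Read-out basis – activation factor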
Arbovirus anti = antivirals against arbovirus infection | AID 1251 | inhibition, % at 10 µM | hit rate 0.37% among 200,000 | arbovirus infection cell-based antiviral screen; in the data active means inhibition above about 30%
PKD1 inh = PKD1 (human) kinase inhibition; Q15139; PKD1 kinase fluorescence polarization assay; inhibition, % (test concentration not listed); hit rate 0.056% among 200,000; AID 797; in the data active means inhibition above about 50%
TNAP inh hi DEA = TNAP (human) inhibition, high acceptor. AID 1135. purified TNAP, CDP-star luminescence, 1 M DEA. hit rate 0.03% among 200,000. inhibition, % at 20 µM;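 active means over 50% inhibition of tissue-nonspecific alkaline phosphatase at 20 µM in the single-dose screen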
Large screens that a line does not name were inactive.

COC(=O)c1c(NC(=O)c2ccccc2N(C)S(=O)(=O)c2ccccc2)sc2c1CCCC2	none
COc1ccc(/C=C/C(=O)Nc2cc(C(F)(F)F)ccc2Cl)cc1OC	Arbovirus anti 32.0
Cc1ccc(-n2cccc2/C=C2\C(=N)N3N=C(c4ccco4)SC3=NC2=O)cc1	Arbovirus anti 45.5
O=C(Nc1sc2c(c1C(=O)O)CCC2)c1ccccc1	none
CC(C)(C)NC(=O)COc1ccccc1C#N	none
O=C(Nc1sc2c(c1C(=O)O)CCC2)c1ccc(F)cc1	Arbovirus anti 42.1
COc1cc(-c2nnc(-c3ccc(N4CCOCC4)cc3)o2)cc(OC)c1OC	Arbovirus anti 47.7
COc1ccc(/C=C/C(=O)Nc2ccccc2C(=O)O)cc1OC	Arbovirus anti 57.6
CN(C)c1ccccc1C(=O)N1CCCC(C(=O)c2ccc3ccccc3c2)C1 (stereo not given)	none
O=[N+]([O-])/C=C\c1ccc(N2CCCC2)c(F)c1	none
CN(C)S(=O)(=O)c1ccc(NC(=O)COc2ncnc3sccc23)cc1	none
COC(=O)c1oc2ccccc2c1NC(=O)/C=C/C(=O)O	none
CCCOc1ccc(C(O)C(CN2CCOCC2)c2ccccc2)cc1 (stereo not given)	none
CCCc1nnc(SCC(=O)N2CCCC2)n1Cc1ccco1	none
O=C(Nc1sc2c(c1C(=O)O)CCCCC2)c1ccccc1	Arbovirus anti 68.8
COc1ccc(/C=C/C(=O)Nc2ccccc2C(=O)O)cc1	Arbovirus anti 50.9
O=C(CSC1CC(=O)N(c2ccc(C(=O)O)cc2)C1=O)Nc1ccc(Cl)cc1 (stereo not given)	none
O=C(O)CCCC(=O)Nc1nc2n(n1)C(c1ccc(F)cc1)CC(c1ccc(Cl)cc1)N2 (stereo not given)	Arbovirus anti 39.0
COC(=O)Nc1ccc(=O)n(Cc2c(Cl)cccc2Cl)c1	none
O=C(Nc1sc2c(c1C(=O)O)CCC2)c1cccs1	Arbovirus anti 55.2
CC(C)c1ccc(S(=O)(=O)N2CCN(C(C)C(=O)Nc3ccccc3-c3ccccc3)CC2)cc1 (stereo not given)	none
O=C(NCCCn1ccnc1)c1cccc(S(=O)(=O)NCc2ccccc2)c1	none
COc1cccc(-n2c(C)cc(/C=C3/C(=N)N4C(=NC3=O)SN=C4S(C)(=O)=O)c2C)c1	Arbovirus anti 40.1
O=C(O)c1ccc(COc2ccc3ccccc3c2/C=C2/NC(=O)N(Cc3ccc(F)cc3)C2=O)cc1	Arbovirus anti 47.7
N#Cc1ccccc1NC(=O)c1ccccc1OCC(=O)Nc1ccc2c(c1)oc1ccccc12	none (no result: TNAP inh noacc, TNAP act hi DEA, Arbovirus anti, TNAP inh hi DEA)
CCc1ccc(CC2S/C(=C(\C#N)C(C)=O)NC2=O)cc1 (stereo not given)	Arbovirus anti 32.5
Cc1nnc(SCC(=O)NCC(=O)Nc2ccc(F)c(F)c2F)n1Cc1ccccc1	none
COc1ccc(CN2CCNC(=O)C2CC(=O)NCc2cn3ccc(C)cc3n2)c(OC)c1 (stereo not given)	none
Cc1cc(C)c2c(N=NN(C)C)[nH]nc2n1	TNAP inh noacc 52.4
N#Cc1c(NC(=O)c2ccccc2)sc2c1CCCCC2	none
O=C(Nc1ccccc1C(=O)O)c1ccc(NC(=O)c2ccc(Br)o2)cc1	Arbovirus anti 46.2
CC(C(=O)Nc1ccccc1-c1ccccc1)N1CCN(S(=O)(=O)c2ccccc2)CC1 (stereo not given)	Arbovirus anti 60.9
CCOC(=O)c1ccc(NC(=S)N2CCSC2c2c(F)cc(F)cc2F)cc1 (stereo not given)	Arbovirus anti 40.6
NC(=O)c1c(NC(=O)c2cccs2)sc2c1CCCCCC2	none
CC(C)Cn1c(-c2ccc(F)cc2)n[nH]c1=S	none
O=C(Nc1nc(-c2ccc(Cl)s2)cs1)c1ccncc1	none
COc1ccc(N2CCN(C(=O)COc3ncnc4ccccc34)CC2)cc1	none
CC(C)(O[C@@H]1O[C@H](CO)[C@@H](O)[C@H](O)[C@H]1O)[C@H]1Cc2cc3ccc(=O)oc3cc2O1	Arbovirus anti 30.4
O=C(O)c1ccc(COc2ccccc2/C=C2\NC(=O)N(Cc3ccccc3)C2=O)cc1	none
Cc1cc(C)cc(-n2cccc2/C=C2/C(=N)N3C(=NC2=O)SN=C3S(C)(=O)=O)c1	none
CC(C)Sc1nc2ncnc(N)c2[nH]1	TNAP inh noacc 58.0
CCc1cc(C(=O)O)c(NC(=O)/C=C/c2ccc(OC)c(OC)c2)s1	Arbovirus anti 70.9
CCCCOc1ccc(C(O)C(CN2CCCCC2)c2ccccc2)cc1 (stereo not given)	Arbovirus anti 36.9
CCc1nnc(NC(=O)c2ccc3nc(CC)c(CC)nc3c2)s1	none
COc1ccc(-c2n[nH]c(C)c2-c2cnn(-c3ccccc3)c2)c(O)c1	Arbovirus anti 38.2
CCOc1ccc(S(=O)(=O)n2cc(F)c(=O)[nH]c2=O)cc1	none
COc1ccc(Cc2nnc(N=Nc3c(O)[nH]c4ccc(Br)cc34)[nH]c2=O)cc1	TNAP inh noacc 52.8
O=C(CSc1n[nH]c(-c2ccccc2F)n1)NCC(=O)Nc1ccc(F)c(F)c1F	TNAP inh noacc 89.4
CS(=O)(=O)C1=NSC2=NC(=O)/C(=C\c3cccn3-c3ccccc3Cl)C(=N)N21	Arbovirus anti 50.9
COc1cc(/C=C/C(=O)Nc2cc(C(F)(F)F)ccc2Cl)cc(OC)c1OC	none
Cc1cc(C)c2c(NC(N)=S)n[nH]c2n1	none
O=C(Nc1ccccc1C(=O)O)c1cccc(NC(=O)c2ccc(Br)o2)c1	Arbovirus anti 32.0
Cc1ccc(-n2cccc2/C=C2/C(=N)N3C(=NC2=O)SN=C3S(C)(=O)=O)cc1	Arbovirus anti 46.7
c1csc(C2=Nn3c(nnc3-c3ccncc3)SC2)c1	none
Clc1ccccc1C1=Nn2c(nnc2-c2ccncc2)SC1	Arbovirus anti 58.8
O=C(O)c1c(NC(=O)c2cccc3ccccc23)sc2c1CCC2	Arbovirus anti 54.9
Nc1cc(=O)[nH]c(SCC(=O)Nc2ccccc2Sc2ccccc2)n1	none
O=C(CN1C2=NCCN2c2ccccc21)c1ccc(Br)s1	none
COc1ccc(/C=C/C(=O)Nc2ccccc2C(F)(F)F)cc1OC	none
COc1ccc(/C=C/C(=O)Nc2ccccc2C(=O)N2CCCC2)cc1	none
O=C(O)c1cc(-c2ccc(/C=N/Nc3ccc([N+](=O)[O-])cn3)o2)ccc1Cl	Arbovirus anti 31.3
O=C(NNc1ccc(Cl)nn1)c1ccc(Cl)cc1	none
CC(C)Cn1c(-c2ccccc2F)n[nH]c1=S	TNAP inh noacc 52.0
CC1CC1C(=O)Nc1nc(-c2ccc(Cl)s2)cs1 (stereo not given)	Arbovirus anti 44.4
N#Cc1ccccc1NC(=O)c1ccccc1OCC(=O)NCc1ccco1	Arbovirus anti 30.9
COc1cc(C(=O)Nc2sc(C)c(C)c2C(=O)O)cc(OC)c1OC	Arbovirus anti 44.4
Cc1nnc(SCC(=O)N(Cc2ccccc2)C(C)(C)C)[nH]c1=O	none
O=C1CC(=O)N(Cc2ccco2)C(=O)N1	Arbovirus anti 34.1
CN(C)n1cnc2ccsc2c1=O	none
O=C1C=C(NCCc2ccccc2)C2(CCCCC2)O1	none
